From ChEMBL document CHEMBL1144711, “Polyaminohydroxamic acids and polyaminobenzamides as isoform selective histone deacetylase inhibitors” (J Med Chem, 2008)

Tests used:
[1] = tested on: HCT-116; test: Increase in p21waf1 re-expression in human HCT116 cells at 10 uM after 24 hrs relative to control; type: functional
How it was run: (§1)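 HCT116 cells adhered overnight, then exposed to 10 μM compound for 24 h. Cells lysed in HEPES pH 7.9/NaCl/Triton buffer with protease inhibitors at 4 °C. 30 μg total protein per lane run on 10% Bis-Tris gels and blotted with antibodies to AcH3, AcH4, p21waf1 or acetylated α-tubulin, with α-actin also probed. Infrared fluorescent secondaries used for quantification; single determinations reported as fold increase.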

[2] = target: T1, Histone deacetylase (Homo sapiens) (UniProt Q13547+O15379+Q9UBN7+Q92769+Q9UQL6+Q8WUI4+Q9BY41+Q96DB2+P56524+Q9UKV0+Q969S8); settings: HeLa, at 1 µM
[3] = tested on: HCT-116; test: Increase in acetylated alpha tubulin level in human HCT116 cells at 10 uM after 24 hrs relative to control; type: functional; how it was run: as §1
[4] = tested on: HCT-116; test: Increase in acetylated histone H3 level in human HCT116 cells at 10 uM after 24 hrs relative to control; type: functional; how it was run: as §1
[5] = tested on: HCT-116; test: Cytotoxicity against human HCT116 cells assessed as cell viability after 96 hrs by MTS reduction assay; type: functional, cell-based; settings: HCT-116, 96 h
[6] = tested on: HCT-116; test: Increase in acetylated histone H4 level in human HCT116 cells at 10 uM after 24 hrs relative to control; type: functional; how it was run: as §1
[7] = tested on: HCT-116; test: Cytotoxicity against human HCT116 cells assessed as cell viability after 96 hrs by MTS reduction assay in presence of diamine oxidase inhibitor aminoguanidine; type: functional, cell-based; settings: HCT-116, 96 h
How it was run: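 HCT116 cells in McCoy's 5A with 10% fetal calf serum, 37 °C, 5% CO2; 3000 cells/well seeded in triplicate and attached overnight. Medium replaced with fresh medium containing a range of compound concentrations for 96 h. CellTiter 96 One Solution MTS added for 1.5 h at 37 °C, absorbance read at 490 nm. Two separate experiments averaged to give IC50.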

[8] = target: T1, Histone deacetylase (Homo sapiens); test: Inhibition of human HDAC at 1 uM
[9] = Inhibition of [14C]spermidine uptake at human polyamine transporter in ML1 cells; type: cell-based
How it was run: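 Competition for 14C-spermidine uptake in ML-1 acute myelogenous leukemia cells. Concentration-dependent spermidine uptake measured in the presence of 0.0, 10.0, 25.0 and 50.0 μM test compound.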

[10] = target: T1, Histone deacetylase (Homo sapiens); test: Inhibition of human HDAC in HeLa cells at 5 uM; type: cell-based
[11] = target: T2, Protein deacetylase HDAC6 (Homo sapiens) (UniProt Q9UBN7); test: Inhibition of human recombinant HDAC6; settings: concentration not given here
T2 sequence (whole entry): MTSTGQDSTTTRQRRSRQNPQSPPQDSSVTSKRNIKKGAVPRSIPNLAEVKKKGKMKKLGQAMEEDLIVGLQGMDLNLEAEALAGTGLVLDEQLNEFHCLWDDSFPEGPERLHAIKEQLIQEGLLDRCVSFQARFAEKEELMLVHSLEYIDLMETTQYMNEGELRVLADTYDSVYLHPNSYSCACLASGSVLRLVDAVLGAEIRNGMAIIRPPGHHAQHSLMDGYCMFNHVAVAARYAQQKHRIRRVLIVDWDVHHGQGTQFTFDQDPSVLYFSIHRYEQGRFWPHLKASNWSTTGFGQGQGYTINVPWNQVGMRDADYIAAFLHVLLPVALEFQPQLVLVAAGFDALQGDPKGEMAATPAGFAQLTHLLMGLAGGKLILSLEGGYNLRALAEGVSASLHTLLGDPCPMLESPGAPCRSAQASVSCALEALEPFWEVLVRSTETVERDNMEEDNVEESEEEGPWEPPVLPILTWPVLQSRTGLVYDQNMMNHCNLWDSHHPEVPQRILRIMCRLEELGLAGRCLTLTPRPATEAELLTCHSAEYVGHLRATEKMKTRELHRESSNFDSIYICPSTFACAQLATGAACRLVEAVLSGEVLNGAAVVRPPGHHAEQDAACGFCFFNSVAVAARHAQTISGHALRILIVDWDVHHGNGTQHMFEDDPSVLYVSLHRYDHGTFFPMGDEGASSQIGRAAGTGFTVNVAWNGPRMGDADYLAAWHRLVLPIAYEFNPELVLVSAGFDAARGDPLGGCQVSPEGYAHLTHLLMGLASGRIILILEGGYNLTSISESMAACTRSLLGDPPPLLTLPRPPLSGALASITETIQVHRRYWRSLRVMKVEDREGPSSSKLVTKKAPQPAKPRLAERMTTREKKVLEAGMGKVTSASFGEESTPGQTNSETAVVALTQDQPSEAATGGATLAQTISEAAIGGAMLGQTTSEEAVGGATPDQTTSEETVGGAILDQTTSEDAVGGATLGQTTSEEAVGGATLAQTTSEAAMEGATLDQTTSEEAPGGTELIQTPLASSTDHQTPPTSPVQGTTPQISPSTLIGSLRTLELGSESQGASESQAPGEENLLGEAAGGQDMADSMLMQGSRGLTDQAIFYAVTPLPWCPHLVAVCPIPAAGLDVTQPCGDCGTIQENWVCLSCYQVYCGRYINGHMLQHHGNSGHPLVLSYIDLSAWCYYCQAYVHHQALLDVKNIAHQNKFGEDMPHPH

[12] = target: Histone deacetylase 3 (Homo sapiens) (UniProt O15379); test: Inhibition of human recombinant HDAC3; settings: concentration not given here
Histone deacetylase 3 (Homo sapiens), sequence (O15379 whole entry): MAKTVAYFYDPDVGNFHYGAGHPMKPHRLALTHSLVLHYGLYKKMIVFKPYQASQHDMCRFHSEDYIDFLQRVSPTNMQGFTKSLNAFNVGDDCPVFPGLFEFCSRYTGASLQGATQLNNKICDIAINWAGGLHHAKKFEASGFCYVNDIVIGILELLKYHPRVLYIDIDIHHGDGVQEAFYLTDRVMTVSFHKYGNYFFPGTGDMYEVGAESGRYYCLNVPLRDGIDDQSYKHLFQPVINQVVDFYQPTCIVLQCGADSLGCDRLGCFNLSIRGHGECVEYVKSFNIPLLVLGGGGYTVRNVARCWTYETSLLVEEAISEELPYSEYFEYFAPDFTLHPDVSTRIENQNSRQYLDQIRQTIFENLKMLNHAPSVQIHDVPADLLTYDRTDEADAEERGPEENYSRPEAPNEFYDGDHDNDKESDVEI

CN(C)c1ccc(CNCCCCNCCCNC(=O)CCCCCCC(=O)NO)cc1
Fold change [1]: 0.46 | inhibition [2]: 46.7% | Fold change [3]: 6.76 | Fold change [4]: 0 | IC50 [5]: > 100 µM | Fold change [6]: 1.36

CC(C)c1ccc(CNCCCCNCCCNC(=O)CCCCC(=O)NO)cc1
Fold change [1]: 3.01 | inhibition [2]: 15.9% | Fold change [3]: 75.7 | Fold change [4]: 3.76 | IC50 [5]: > 100 µM | Fold change [6]: 14.22

CN(C)c1ccc(CN(CCCNCCCCN)C(=O)CCCCCCC(=O)NO)cc1
Fold change [1]: 0.49 | IC50 [7]: > 100 µM | inhibition [2]: 58.6% | Fold change [3]: 6.07 | Fold change [4]: 0 | IC50 [5]: 38.6 µM | inhibition [8]: 58.6% | Fold change [6]: 1.95

CC(C)(C)c1ccc(CNCCCCNCCCNC(=O)CCCC(=O)NCc2ccc(C(=O)Nc3ccccc3N)cc2)cc1
inhibition [2]: 28% | IC50 [5]: > 100 µM | Ki [9]: 7.7 µM | inhibition [10]: 37.4%

O=C(CCCCCCC(=O)NCCCNCCCCNCCSc1ccccc1)NO
Fold change [1]: 1.98 | inhibition [2]: 16.5% | Fold change [3]: 101.36 | Fold change [4]: 0 | IC50 [5]: > 100 µM | Fold change [6]: 11.68

O=C(CCCCC(=O)NCCCNCCCCNCCSc1ccccc1)NO
Fold change [1]: 2.56 | inhibition [2]: 6.7% | Fold change [3]: 72.9 | Fold change [4]: 2.38 | IC50 [5]: > 100 µM | Fold change [6]: 12.06

O=C(CCCCCCC(=O)NCCCNCCCNCCCNCCC(c1ccccc1)c1ccccc1)NO
inhibition [2]: 55.2% | IC50 [5]: > 100 µM

O=C(CCCCCCCCC(=O)NCCCNCCCCNCCC(c1ccccc1)c1ccccc1)NO
Fold change [1]: 0.41 | inhibition [2]: 73.9% | Fold change [3]: 1.97 | Fold change [4]: 0 | IC50 [5]: > 100 µM | Fold change [6]: 0.95

CC(C)(C)c1ccc(CNCCCCNCCCNC(=O)CCCCCCCC(=O)NO)cc1
Fold change [1]: 0.61 | inhibition [2]: 88.7% | Fold change [3]: 11.99 | Fold change [4]: 0 | IC50 [5]: > 100 µM | Fold change [6]: 3.25

Nc1ccccc1NC(=O)c1ccc(CNC(=O)CCCCCCC(=O)NCCCNCCCCNCCC(c2ccccc2)c2ccccc2)cc1
IC50 [5]: > 100 µM | inhibition [10]: 66.7%

CN(C)c1ccc(CN(CCCNCCCCNCc2ccc(C(C)(C)C)cc2)C(=O)CCCCC(=O)NO)cc1
inhibition [2]: 2%

CC(C)(C)c1ccc(CNCCCCNCCCNC(=O)CCCCCC(=O)NO)cc1
inhibition [11]: 99.7% | Fold change [1]: 2.33 | Fold change [3]: 253.25 | Fold change [4]: 21.49 | IC50 [5]: > 100 µM | inhibition [12]: 99.1% | Fold change [6]: 20.84

CC(C)c1ccc(CNCCCCNCCCNC(=O)CCCCCCC(=O)NO)cc1
Fold change [1]: 0.86 | inhibition [2]: 41.4% | Fold change [3]: 11.98 | Fold change [4]: 0 | IC50 [5]: > 100 µM | Fold change [6]: 4.74

O=C(CCCCCCC(=O)NCCCNCCCCNCc1ccccc1-c1ccccc1)NO
Fold change [1]: 1.64 | inhibition [2]: 38.6% | Fold change [3]: 36.3 | Fold change [4]: 5.19 | IC50 [5]: > 100 µM | Fold change [6]: 7.82

O=C(CCCCCC(=O)NCCCNCCCCNCCC(c1ccccc1)c1ccccc1)NO
inhibition [2]: 46.3% | IC50 [5]: > 100 µM

CC(C)(C)c1ccc(CNCCCCNCCCNC(=O)CCCCCCC(=O)NCc2ccc(C(=O)Nc3ccccc3N)cc2)cc1
inhibition [11]: 11.7% | Fold change [1]: 2.55 | inhibition [2]: 30.8% | Fold change [3]: 2.27 | Fold change [4]: 1.19 | IC50 [5]: > 100 µM | inhibition [12]: 1.3% | inhibition [10]: 51.2% | Fold change [6]: 1.12

O=C(CCCCC(=O)NCCCNCCCCNCc1ccccc1-c1ccccc1)NO
Fold change [1]: 2.01 | inhibition [2]: 71.3% | Fold change [3]: 89.01 | Fold change [4]: 3.34 | IC50 [5]: > 100 µM | Fold change [6]: 17.4

O=C(CCCCCCCC(=O)NCCCNCCCCNCCC(c1ccccc1)c1ccccc1)NO
inhibition [2]: 54.6% | IC50 [5]: > 100 µM
